Measurements taken from ChEMBL document CHEMBL1143581, “Cationic chalcone antibiotics. Design, synthesis, and mechanism of action” (2005).
In brackets after ≈: the same amount, converted by molar mass. Activity calls are given as the source filed them. The rule behind the calls is not given here.

Columns and labels:
[1] = system: Staphylococcus aureus; assay: Minimum inhibitory concentration against Staphylococcus aureus ATCC 33591 (resistant to methicillin); assay type: functional
[2] = system: Enterococcus faecium; assay: Minimum inhibitory concentration against Enterococcus faecium […]; assay type: functional
[3] = system: Enterococcus faecium; assay: Minimum inhibitory concentration against Enterococcus faecium 17501 (vancomycin-resistant clinical isolate); assay type: functional
[4] = system: Enterococcus faecium; assay: Minimum inhibitory concentration against Enterococcus faecium 17501 (vancomycin-resistant clinical isolate); NA=not active; assay type: functional, organism-based
[5] = system: Enterococcus faecium; assay: Minimum inhibitory concentration against Enterococcus faecium […]; NA=not active; assay type: functional, organism-based
How it was run: (§1)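 Broth microdilution per NCCLS in Mueller-Hinton medium, run in triplicate, with an added uninoculated compound dilution series in case of precipitation. MIC read as the lowest concentration preventing visible growth; reported values are the mean of three experiments.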

[6] = system: Escherichia coli; assay: (§2) Minimum inhibitory concentration against Escherichia coli ATCC 25922; NA=not active; assay type: functional, organism-based
[7] = Percent lysis of human erythrocytes after exposed to test compound was measured as hemolysis; assay type: functional
[8] = system: Escherichia coli; assay: Minimum inhibitory concentration against Escherichia coli ATCC 25922; assay type: functional; how it was run: as §1
[9] = system: Staphylococcus aureus; assay: Effect on bacterial membrane integrity was determined by using SYTO9 green fluorescent […]; assay type: functional, Bacteria
How it was run: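 Incubated 15 min at 37 °C with agitation, then resuspended to OD600 ~0.4 and stained with BacLight (SYTO-9/propidium iodide) 15 min dark. Excitation 485 nm, emission 530/630 nm; green/red ratio normalized to untreated control.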

[10] = system: Staphylococcus aureus; assay: Minimum inhibitory concentration against Staphylococcus aureus ATCC 33591 (resistant to methicillin); NA=not active; assay type: functional, organism-based
[11] = system: Escherichia coli; assay: as §2; assay type: functional, organism-based; how it was run: as §1; remark: listed apart in the source

SMILES | MIC [1] [µM] | MIC [2] [µM] | MIC [3] [µM] | other results
CN(C)CCNc1ccc(/C=C/C(=O)c2ccc(Oc3ccccc3)cc2)cc1 | 20 (≈ 7.73 µg/mL) | 10 (≈ 3.86 µg/mL) | 20 (≈ 7.73 µg/mL) | –
CN(C)CCNc1ccc(C(=O)/C=C/c2ccccc2)cc1 | 300 (≈ 88.3 µg/mL) | – | – | MIC [4]: inactive; MIC [5]: inactive
CN(C)CCNc1cccc(C(=O)/C=C/c2ccc(N3CCN(C)CC3)c(-c3ccccc3)c2)c1 | 75 (≈ 35.1 µg/mL) | 150 (≈ 70.3 µg/mL) | 75 (≈ 35.1 µg/mL) | MIC [6]: inactive
Cc1cc(C)cc(-c2ccc(N3CCNCC3)c(/C=C/C(=O)c3cccc(NCCN(C)C)c3)c2)c1 | 2 (≈ 0.965 µg/mL) | 5 (≈ 2.41 µg/mL) | 5 (≈ 2.41 µg/mL) | Hemolysis [7]: 0%; MIC [8]: 5 µM (≈ 2.41 µg/mL); Membrane integrity [9]: 3%
COc1ccc(C(=O)/C=C/c2cc(-c3cccnc3)ccc2N2CCN(C)CC2)c(F)c1 | 75 (≈ 32.4 µg/mL) | 75 (≈ 32.4 µg/mL) | 75 (≈ 32.4 µg/mL) | –
COc1ccc(C(=O)/C=C/c2cc(-c3ccccc3)ccc2OCCN(C)C)c(F)c1 | 5 (≈ 2.1 µg/mL) | 10 (≈ 4.19 µg/mL) | 10 (≈ 4.19 µg/mL) | –
COc1ccc(C(=O)/C=C/c2cc(-c3ccccc3OC)ccc2N2CCCN(C)CC2)c(F)c1 | 10 (≈ 4.75 µg/mL) | 20 (≈ 9.49 µg/mL) | 10 (≈ 4.75 µg/mL) | –
Cc1cc(C)cc(-c2ccc(OCCN(C)C)c(/C=C/C(=O)c3ccccc3NCCN(C)C)c2)c1 | 10 (≈ 4.86 µg/mL) | 10 (≈ 4.86 µg/mL) | 10 (≈ 4.86 µg/mL) | MIC [8]: 10 µM (≈ 4.86 µg/mL)
COc1ccc(C(=O)/C=C/c2cc(-c3ccccc3OC)ccc2OCCN(C)C)c(F)c1 | 10 (≈ 4.5 µg/mL) | 10 (≈ 4.5 µg/mL) | 10 (≈ 4.5 µg/mL) | –
Cc1cc(C)cc(-c2ccc(OCCN(C)C)c(/C=C/C(=O)c3cccc(NCCN(C)C)c3)c2)c1 | 5 (≈ 2.43 µg/mL) | 10 (≈ 4.86 µg/mL) | 10 (≈ 4.86 µg/mL) | MIC [8]: 20 µM (≈ 9.71 µg/mL)
COc1ccc(C(=O)/C=C/c2cc(-c3ccccc3OC)ccc2N2CCN(C(C)=O)CC2)c(F)c1 | – | – | – | MIC [4]: inactive; MIC [5]: inactive; MIC [10]: inactive
CN(C)CCOc1ccc(C(=O)/C=C/c2ccc(Cl)cc2Cl)cc1 | 40 (≈ 14.6 µg/mL) | 40 (≈ 14.6 µg/mL) | 40 (≈ 14.6 µg/mL) | Hemolysis [7]: 100%; Membrane integrity [9]: 0%
COc1ccc(C(=O)/C=C/c2cc(-c3ccccc3OC)ccc2N2CC[N+](C)(C)CC2)c(F)c1 | 10 | – | – | –
Cc1cc(C)cc(-c2ccc(OCCN(C)C)c(/C=C/C(=O)c3ccc(OCCN(C)C)cc3)c2)c1 | 10 (≈ 4.87 µg/mL) | 20 (≈ 9.73 µg/mL) | 10 (≈ 4.87 µg/mL) | MIC [8]: 40 µM (≈ 19.5 µg/mL)
Cc1cc(C)cc(-c2ccc(OCCN(C)C)c(/C=C/C(=O)c3cccc(N)c3)c2)c1 | 10 (≈ 4.15 µg/mL) | 10 (≈ 4.15 µg/mL) | 10 (≈ 4.15 µg/mL) | MIC [6]: inactive
Cc1cc(C)cc(-c2ccc(OCCN(C)C)c(/C=C/C(=O)c3cccc(OCCN(C)C)c3)c2)c1 | 5 (≈ 2.43 µg/mL) | 10 (≈ 4.87 µg/mL) | 10 (≈ 4.87 µg/mL) | MIC [8]: 20 µM (≈ 9.73 µg/mL)
CN(C)Cc1ccc(C(=O)/C=C/c2ccc(Cl)cc2Cl)cc1 | 40 (≈ 13.4 µg/mL) | 75 (≈ 25.1 µg/mL) | 40 (≈ 13.4 µg/mL) | –
COc1ccc(C(=O)/C=C/c2cc(-c3cc(C)cc(C)c3)ccc2OCC[N+](C)(C)C)c(C[N+](C)(C)C)c1 | 10 | – | – | –
Cc1cc(C)cc(-c2ccc(OCCN(C)C)c(/C=C/C(=O)c3ccccc3N)c2)c1 | 5 (≈ 2.07 µg/mL) | 10 (≈ 4.15 µg/mL) | 5 (≈ 2.07 µg/mL) | MIC [11]: inactive
COc1ccc(C(=O)/C=C/c2cc(-c3cc(C)cc(C)c3)ccc2OCCN(C)C)c(F)c1 | 5 (≈ 2.24 µg/mL) | 5 (≈ 2.24 µg/mL) | 5 (≈ 2.24 µg/mL) | –
CN(C)CCNc1ccccc1C(=O)/C=C/c1ccc(Cl)cc1Cl | 40 (≈ 14.5 µg/mL) | 75 (≈ 27.2 µg/mL) | 40 (≈ 14.5 µg/mL) | –
Cc1cc(C)cc(-c2ccc(N3CCN(C)CC3)c(/C=C/C(=O)c3cccc(NCCN(C)C)c3)c2)c1 | 5 (≈ 2.48 µg/mL) | 5 (≈ 2.48 µg/mL) | 5 (≈ 2.48 µg/mL) | MIC [8]: 10 µM (≈ 4.97 µg/mL)
COc1ccc(C(=O)/C=C/c2cc(C)ccc2OCCN(C)C)c(F)c1 | 75 (≈ 26.8 µg/mL) | 150 (≈ 53.6 µg/mL) | 150 (≈ 53.6 µg/mL) | –
C[N+](C)(C)CCOc1ccc(C(=O)/C=C/c2ccc(Cl)cc2Cl)cc1 | 40 | – | – | –
Cc1cc(C)cc(-c2ccc(OCCN(C)C)c(/C=C/C(=O)c3ccc(CN(C)C)cc3)c2)c1 | 5 (≈ 2.28 µg/mL) | 20 (≈ 9.13 µg/mL) | 10 (≈ 4.57 µg/mL) | MIC [8]: 20 µM (≈ 9.13 µg/mL)
CN(C)CCNc1ccc(C(=O)/C=C/c2ccc(Oc3ccccc3)cc2)cc1 | 20 (≈ 7.73 µg/mL) | 5 (≈ 1.93 µg/mL) | 20 (≈ 7.73 µg/mL) | –
